According to ChEMBL document CHEMBL1926577, “Novel 1,3,4-heterodiazole analogues: synthesis and in-vitro antitumor activity” (2012):

Legend:
Format in all cases: functional
SF-295 = experiment: Growth inhibition of human SF295 cells at 10 uM after 48 hrs by coulter counter method; conditions: SF-295, 48 h, read-out: GI
Outline: (§1)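 NCI 60-cell-line panel, single dose. Compound dissolved first in DMSO, then diluted in phosphate-buffered saline so that every final dilution held under 1% DMSO. Duplicate wells received cells at 6 × 10⁴ cells/ml. Controls held PBS/DMSO at the same dilution. Plates were incubated 48 h at 37 °C under 5% CO₂. Cells were then diluted 10-fold in saline and counted on a Coulter counter, with counts corrected for the dilution. Results are given as percent growth inhibition.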

SR = experiment: Growth inhibition of human SR cells at 10 uM after 48 hrs by coulter counter method; conditions: read-out: GI; outline: as §1
786-0 = experiment: Growth inhibition of human 786-0 cells at 10 uM after 48 hrs by coulter counter method; conditions: 786-0, 48 h, read-out: GI; outline: as §1
KM12 = experiment: Growth inhibition of human KM12 cells at 10 uM after 48 hrs by coulter counter method; conditions: KM12, 48 h, read-out: GI; outline: as §1
SF-268 = experiment: Growth inhibition of human SF268 cells at 10 uM after 48 hrs by coulter counter method; conditions: SF-268, 48 h, read-out: GI; outline: as §1
CCRF-CEM = experiment: Growth inhibition of human CCRF-CEM cells at 10 uM after 48 hrs by coulter counter method; conditions: read-out: GI; outline: as §1
NCI-H23 = experiment: Growth inhibition of human NCI-H23 cells at 10 uM after 48 hrs by coulter counter method; conditions: NCI-H23, 48 h, read-out: GI; outline: as §1
OVCAR-8 = experiment: Growth inhibition of human OVCAR8 cells at 10 uM after 48 hrs by coulter counter method; conditions: OVCAR-8, 48 h, read-out: GI; outline: as §1
NCI/ADR-RES = experiment: Growth inhibition of human NCI/ADR-RES cells at 10 uM after 48 hrs by coulter counter method; conditions: read-out: GI; outline: as §1
SK-MEL-2 = experiment: Growth inhibition of human SK-MEL-2 cells at 10 uM after 48 hrs by coulter counter method; conditions: SK-MEL-2, 48 h, read-out: GI; outline: as §1
BT-549 = experiment: Growth inhibition of human BT549 cells at 10 uM after 48 hrs by coulter counter method; conditions: BT-549, 48 h, read-out: GI; outline: as §1
UACC-257 = experiment: Growth inhibition of human UACC257 cells at 10 uM after 48 hrs by coulter counter method; conditions: UACC-257, 48 h, read-out: GI; outline: as §1
NCI-H522 = experiment: Growth inhibition of human NCI-H522 cells at 10 uM after 48 hrs by coulter counter method; conditions: NCI-H522, 48 h, read-out: GI; outline: as §1
MOLT-4 = experiment: Growth inhibition of human MOLT4 cells at 10 uM after 48 hrs by coulter counter method; conditions: MOLT-4, 48 h, read-out: GI; outline: as §1
RPMI-8226 = experiment: Growth inhibition of human RPMI8226 cells at 10 uM after 48 hrs by coulter counter method; conditions: RPMI-8226, 48 h, read-out: GI; outline: as §1
IGROV-1 = experiment: Growth inhibition of human IGROV1 cells at 10 uM after 48 hrs by coulter counter method; conditions: IGROV-1, 48 h, read-out: GI; outline: as §1
Malme-3M = experiment: Growth inhibition of human MALME-3M cells at 10 uM after 48 hrs by coulter counter method; conditions: read-out: GI; outline: as §1
UACC-62 = experiment: Growth inhibition of human UACC62 cells at 10 uM after 48 hrs by coulter counter method; conditions: UACC-62, 48 h, read-out: GI; outline: as §1
HT-29 = experiment: Growth inhibition of human HT-29 cells at 10 uM after 48 hrs by coulter counter method; conditions: HT-29, 48 h, read-out: GI; outline: as §1
A498 = experiment: Growth inhibition of human A498 cells at 10 uM after 48 hrs by coulter counter method; conditions: A498, 48 h, read-out: GI; outline: as §1
MDA-MB-468 = experiment: Growth inhibition of human MDA-MB-468 cells at 10 uM after 48 hrs by coulter counter method; conditions: MDA-MB-468, 48 h, read-out: GI; outline: as §1
SNB-75 = experiment: Growth inhibition of human SNB75 cells at 10 uM after 48 hrs by coulter counter method; conditions: SNB-75, 48 h, read-out: GI; outline: as §1
T47D = experiment: Growth inhibition of human T47D cells at 10 uM after 48 hrs by coulter counter method; conditions: read-out: GI; outline: as §1
HCT-116 = experiment: Growth inhibition of human HCT116 cells at 10 uM after 48 hrs by coulter counter method; conditions: HCT-116, 48 h, read-out: GI; outline: as §1
CAKI-1 = experiment: Growth inhibition of human Caki1 cells at 10 uM after 48 hrs by coulter counter method; conditions: CAKI-1, 48 h, read-out: GI; outline: as §1
TK-10 = experiment: Growth inhibition of human TK10 cells at 10 uM after 48 hrs by coulter counter method; conditions: TK-10, 48 h, read-out: GI; outline: as §1
NCI-H322M = experiment: Growth inhibition of human NCI-H322M cells at 10 uM after 48 hrs by coulter counter method; conditions: read-out: GI; outline: as §1
UO-31 = experiment: Growth inhibition of human UO31 cells at 10 uM after 48 hrs by coulter counter method; conditions: UO-31, 48 h, read-out: GI; outline: as §1
NCI-H226 = experiment: Growth inhibition of human NCI-H226 cells at 10 uM after 48 hrs by coulter counter method; conditions: NCI-H226, 48 h, read-out: GI; outline: as §1
MCF7 = experiment: Growth inhibition of human MCF7 cells at 10 uM after 48 hrs by coulter counter method; conditions: MCF7, 48 h, read-out: GI; outline: as §1
HL-60(TB) = experiment: Growth inhibition of human HL-60(TB) cells at 10 uM after 48 hrs by coulter counter method; conditions: HL-60, 48 h, read-out: GI
Outline: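 Single-dose screen on the NCI 60-line panel (leukemia subpanel). Compound is dissolved in DMSO and diluted in PBS, with final DMSO below 1%. Duplicate wells hold 6 × 10⁴ cells/ml at 37 °C, 5% CO₂, for 48 h. Cells are counted by Coulter counter after 10-fold saline dilution. Read-out is percent growth versus PBS/DMSO controls, expressed as % growth inhibition.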

SN12C = experiment: Growth inhibition of human SN12C cells at 10 uM after 48 hrs by coulter counter method; conditions: read-out: GI; outline: as §1
SK-MEL-28 = experiment: Growth inhibition of human SK-MEL-28 cells at 10 uM after 48 hrs by coulter counter method; conditions: SK-MEL-28, 48 h, read-out: GI; outline: as §1
HCT-15 = experiment: Growth inhibition of human HCT15 cells at 10 uM after 48 hrs by coulter counter method; conditions: HCT-15, 48 h, read-out: GI; outline: as §1
M14 = experiment: Growth inhibition of human M14 cells at 10 uM after 48 hrs by coulter counter method; conditions: M14, 48 h, read-out: GI; outline: as §1
U-251 = experiment: Growth inhibition of human U251 cells at 10 uM after 48 hrs by coulter counter method; conditions: U-251, 48 h, read-out: GI; outline: as §1
SNB-19 = experiment: Growth inhibition of human SNB19 cells at 10 uM after 48 hrs by coulter counter method; conditions: SNB-19, 48 h, read-out: GI; outline: as §1
A549 = experiment: Growth inhibition of human A549 cells at 10 uM after 48 hrs by coulter counter method; conditions: A549, 48 h, read-out: GI; outline: as §1
LOX IMVI = experiment: Growth inhibition of human LOXIMVI cells at 10 uM after 48 hrs by coulter counter method; conditions: read-out: GI; outline: as §1
EKVX = experiment: Growth inhibition of human EKVX cells at 10 uM after 48 hrs by coulter counter method; conditions: read-out: GI; outline: as §1
PC-3 = experiment: Growth inhibition of human PC3 cells at 10 uM after 48 hrs by coulter counter method; conditions: PC-3, 48 h, read-out: GI; outline: as §1
K562 = experiment: Growth inhibition of human K562 cells at 10 uM after 48 hrs by coulter counter method; conditions: K562, 48 h, read-out: GI; outline: as §1
MDA-MB-435 = experiment: Growth inhibition of human MDA-MB-435 cells at 10 uM after 48 hrs by coulter counter method; conditions: MDA-MB-435, 48 h, read-out: GI; outline: as §1
SK-MEL-5 = experiment: Growth inhibition of human SK-MEL-5 cells at 10 uM after 48 hrs by coulter counter method; conditions: SK-MEL-5, 48 h, read-out: GI; outline: as §1
ACHN = experiment: Growth inhibition of human ACHN cells at 10 uM after 48 hrs by coulter counter method; conditions: read-out: GI; outline: as §1

Measured: inhibition of growth at 10 µM

O=C1N=C2SC(c3ccccc3)=NN2C1=O
10.7%: PC-3
12.4%: NCI-H522
< 10%: SF-295 | SR | 786-0 | KM12 | SF-268 | CCRF-CEM | NCI-H23 | OVCAR-8 | NCI/ADR-RES | SK-MEL-2 | BT-549 | MOLT-4 | IGROV-1 | Malme-3M | UACC-62 | HT-29 | A498 | MDA-MB-468 | SNB-75 | T47D | HCT-116 | CAKI-1 | TK-10 | NCI-H226 | MCF7 | HL-60(TB) | SN12C | SK-MEL-28 | HCT-15 | M14 | U-251 | SNB-19 | A549 | LOX IMVI | EKVX | K562 | MDA-MB-435 | SK-MEL-5 | ACHN
15.5%: UACC-257
25.7%: UO-31
12.6%: RPMI-8226
10.8%: NCI-H322M
